In publication PMC2762272 (Bioorganic & medicinal chemistry, 2009):

Columns and labels:
[1] = system: L1210, FM3A, Molt/4, CEM and HeLa cells; assay: Cell growth inhibitory activity, panel of cell lines; type: cell-based, murine and human; details: for IC50: read-out: IC50 values, range over the cell lines
In short: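 Murine L1210 leukemia and FM3A mammary carcinoma cells, and human Molt 4, CEM (T-lymphocyte) and HeLa (cervix carcinoma) cells. Cells were suspended at 300,000–500,000 cells/mL and mixed 1:1 with serial dilutions of test compound. Incubated 2 days at 37 °C, then cell number counted with a Coulter counter. IC50 (50% inhibition of proliferation) was taken from dose–response curves as mean ± SE of ≥3 independent experiments.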

[2] = system: murine leukemia (L1210) cells; assay: Cell growth inhibitory activity, L1210; type: cell-based; details: Mus musculus, L1210, 48 h, read-out: IC50 L1210
In short: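 Murine leukemia cells at 300,000-500,000 cells/mL were mixed 1:1 with dilutions of test compound and incubated at 37 °C for two days. Cell number was counted with a Coulter counter. IC50 is the concentration inhibiting proliferation by 50%, taken from dose–response curves as mean ± SE of at least three independent experiments.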

[3] = system: murine mammary carcinoma (FM3A) cells; assay: Cell growth inhibitory activity, FM3A; type: cell-based; details: Mus musculus, 48 h, read-out: IC50 FM3A/0
[4] = system: human T-lymphocyte Molt4/C8 cells; assay: Cell growth inhibitory activity, Molt/4; type: cell-based; details: Molt4/C8, 48 h, read-out: IC50 Molt4/C8
[5] = system: K562 (human chronic myelogenous leukemia) cells; assay: Flow cytometric analysis of cell cycle distribution; type: cell-based; details: 24 h, compound at concentration inhibiting 100% cell growth
bovine brain tubulin = assay: Inhibition of tubulin polymerization; type: biochemical
[6] = system: K562 (human chronic myelogenous leukemia) cells; assay: Concentration inhibiting 100% cell growth of K562 cells; type: cell-based
[7] = system: human cervix carcinoma (HeLa) cells; assay: Cell growth inhibitory activity, HeLa; type: cell-based

**Q.** With `COc1ccc2c(N(C)C)c(C(=O)c3cc(OC)c(OC)c(OC)c3)oc2c1` [Compound 3b] as the compound, how does the IC50 [1] read?
**A.** 48 to 78 nM

**Q.** And the IC50 [2]?
**A.** 65 ± 5 nM

**Q.** What about the IC50 [3] of the same compound?
**A.** 59 ± 5 nM

**Q.** Which results are given for `COc1ccc2c(N)c(C(=O)c3cc(OC)c(OC)c(OC)c3)oc2c1` [Compound 3a]?
**A.** IC50 [1]: 87 to 430 nM; IC50 [2]: 430 ± 40 nM; IC50 [3]: 280 ± 160 nM

**Q.** How did the IC50 [1] turn out when `COc1ccc2c(C)c(C(=O)c3cc(OC)c(OC)c(OC)c3)oc2c1` [Compound 4r, (6-Methoxy-3-methylbenzofuran-2-yl)(3,4,5-trimethoxyphenyl)methanone] was run?
**A.** 3 to 27 nM

**Q.** With `COc1ccc2cc(C(=S)c3cc(OC)c(OC)c(OC)c3)oc2c1` [Compound 4y, (6-methoxybenzofuran-2-yl)(3,4,5-trimethoxyphenyl)methanethione] as the compound, how does the IC50 [4] read?
**A.** 100 ± 10 nM

**Q.** How did the IC50 [4] turn out when `COc1cc(C(=O)c2cc3cccc(O)c3o2)cc(OC)c1OC` [Compound 4n, (7-Hydroxybenzofuran-2-yl)(3,4,5-trimethoxyphenyl)-methanone] was run?
**A.** > 10000 nM

**Q.** For `COc1cc(C(=O)c2oc3ccc(O)cc3c2C)cc(OC)c1OC` [Compound 4w, (5-Hydroxy-3-methylbenzofuran-2-yl)(3,4,5-trimethoxyphenyl)methanone], which “sub-G0–G1 peak (apoptotic peak, A)” value [5] is on record?
**A.** 20–44%

**Q.** `COc1ccc(/C=C\c2cc(OC)c(OC)c(OC)c2)cc1O` [CA4, combretastatin A-4] was tested. Which IC50 [2] did it give?
**A.** 2.8 ± 1.1 nM

**Q.** What does the source list for `COc1cc(C(=O)c2oc3cc(F)ccc3c2C)cc(OC)c1OC` [Compound 4u, (6-Fluoro-3-methylbenzofuran-2-yl)(3,4,5-trimethoxyphenyl)methanone]?
**A.** effect on cell cycle distribution [5]: accumulate in late S phase; sub-G0–G1 peak (apoptotic peak, A) [5]: 20–44%; antitubulin polymerization activity (in words) (bovine brain tubulin): weak antitubulin polymerization activity; concentration able to inhibit 100% cell growth after 24 h [6]: 1.62 µM

**Q.** Which IC50 [4] does the source give for `COc1cc(C(=O)c2cc3ccc(O)cc3o2)cc(OC)c1OC` [Compound 4m, (6-Hydroxybenzofuran-2-yl)(3,4,5-trimethoxyphenyl)-methanone] here?
**A.** > 10000 nM

**Q.** Which “antiproliferative activity (in words)” value ([1]; five cell lines) does the source give for `COc1ccc2c3c(oc2c1)C(=O)c1cc(OC)c(OC)c(OC)c1-3` [Compound 4ac, 3,8,9,10-tetramethoxy-6H-benzo[b]indeno[1,2-d]furan-6-one] here?
**A.** completely inactive

**Q.** And the IC50 [4]?
**A.** > 10000 nM

**Q.** For `COc1cc(C(=O)c2oc3cccc(OC)c3c2C)cc(OC)c1OC` [Compound 4p, (4-Methoxy-3-methylbenzofuran-2-yl)(3,4,5-trimethoxyphenyl)methanone], which “effect on cell cycle distribution” value [5] is on record?
**A.** accumulate in late S phase

**Q.** And the “sub-G0–G1 peak (apoptotic peak, A)” value [5]?
**A.** 20–44%

**Q.** With `CCOc1ccc2c(C)c(C(=O)c3cc(OC)c(OC)c(OC)c3)oc2c1` [Compound 4t, (6-Ethoxy-3-methylbenzofuran-2-yl)(3,4,5-trimethoxyphenyl)methanone] as the compound, how does the “fold increase of activity relative to 4r” value ([1]; L1210, FM3A, Molt/4 and CEM cells) read?
**A.** 10 fold

**Q.** What about the IC50 [1] of the same compound?
**A.** 1.2 to 6.3 nM

**Q.** What about the “fold increase of activity relative to 4r” value [7] of the same compound?
**A.** 2 fold

**Q.** For `COc1ccc2cc(C(=O)c3cc(OC)c(OC)c(OC)c3)oc2c1` [Compound 4d, (6-Methoxybenzofuran-2-yl)(3,4,5-trimethoxyphenyl)methanone], which IC50 [1] is on record?
**A.** 59 to 110 nM

**Q.** Which IC50 [4] does the source give for `COc1cc(C(=O)c2cc3cc(OC)c(OC)c(OC)c3o2)cc(OC)c1OC` [Compound 4k, (5,6,7-Trimethoxybenzofuran-2-yl)(3,4,5-trimethoxyphenyl)methanone] here?
**A.** > 10000 nM

**Q.** Which IC50 [4] does the source give for `COc1cc(C(=O)c2cc3cc(Cl)ccc3o2)cc(OC)c1OC` [Compound 4g, (5-Chlorobenzofuran-2-yl)(3,4,5-trimethoxyphenyl)methanone] here?
**A.** > 10000 nM

**Q.** `COc1cc(C(=O)c2cc3cc(Br)ccc3o2)cc(OC)c1OC` [Compound 4h, (5-Bromobenzofuran-2-yl)(3,4,5-trimethoxyphenyl)methanone] was tested. Which IC50 [4] did it give?
**A.** > 10000 nM

**Q.** Which “sub-G0–G1 peak (apoptotic peak, A)” value [5] does the source give for `COc1cc(C(=O)c2cc3c(OC)cccc3o2)cc(OC)c1OC` [Compound 4b, (4-Methoxybenzofuran-2-yl)(3,4,5-trimethoxyphenyl)methanone] here?
**A.** 20–44%

**Q.** For `COc1cc(C(=O)c2cc3ccc(OC)c(O)c3o2)cc(OC)c1OC` [Compound 4i, (7-Hydroxy-6-methoxybenzofuran-2-yl)(3,4,5-trimethoxyphenyl)methanone], which IC50 [4] is on record?
**A.** > 10000 nM

**Q.** `COc1cc(C(=O)c2cc3cc(O)ccc3o2)cc(OC)c1OC` [Compound 4l, (5-Hydroxybenzofuran-2-yl)(3,4,5-trimethoxyphenyl)-methanone] was tested. Which IC50 [4] did it give?
**A.** > 10000 nM

**Q.** Which IC50 [4] does the source give for `COc1ccc2cc(C(OC)c3cc(OC)c(OC)c(OC)c3)oc2c1` (stereo not shown) [Compound 4aa, 6-methoxy-2-(methoxy(3,4,5-trimethoxyphenyl)methyl)benzofuran] here?
**A.** > 10000 nM
